From ChEMBL document CHEMBL1150387, “Development and experimental validation of a docking strategy for the generation of kinase-targeted libraries” (J Med Chem, 2008) come the findings set out here.

Test [1] deals with High affinity nerve growth factor receptor (Homo sapiens) (UniProt P04629). Briefly: Inhibition of TrkA at 10 uM by HTRF assay relative to control. The essentials: (§1)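 HTRF kinase assay, one panel of kinases. Inhibitor stock 50 µM in 100% DMSO; tested at 10 µM. ATP and substrate at final levels near Km. Final buffer: 50 mM Hepes/NaOH pH 7.4, 40 µM Na3VO4, 0.005% Tween-20, 1 mM DTT, MnCl2 or MgCl2 at kinase-dependent levels. Started by adding ATP/substrate. Reaction run at room temperature, time varied by kinase. Detection mix in 50 mM Hepes pH 7.4, 0.1% BSA, 150 mM KF, incubated ≥1 h at room temperature. Activity expressed as % of uninhibited control; n=2.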

For test [2], the target named is Rho-associated protein kinase 2 (Homo sapiens) (UniProt O75116). Briefly: Inhibition of ROCK2 at 10 uM by HTRF assay relative to control. In outline:
as §1

Test [3] has as its target Cyclin-dependent kinase 2 (Homo sapiens) (UniProt P24941). The experiment in a line: Inhibition of CDK2 at 10 uM by HTRF assay relative to control. The essentials:
as §1

Test [4] has as its target Mitogen-activated protein kinase 1 (Homo sapiens) (UniProt P28482). The experiment in a line: Inhibition of ERK2 at 10 uM by HTRF assay relative to control. The essentials:
as §1

Test [5] addresses Ribosomal protein S6 kinase beta-1 (Homo sapiens) (UniProt P23443). Briefly: Inhibition of p70S6K at 10 uM by HTRF assay relative to control. In outline:
as §1

Test [6] addresses Tyrosine-protein kinase ABL1 (Homo sapiens) (UniProt P00519). Briefly: Inhibition of Abl at 10 uM by HTRF assay relative to control. The essentials:
as §1

Test [7] concerns the target Mitogen-activated protein kinase 8 (Homo sapiens) (UniProt P45983). Briefly: Inhibition of JNK1 at 10 uM by HTRF assay relative to control. The essentials: as §1
The target in test [8] is Tyrosine-protein kinase Lck (Homo sapiens) (UniProt P06239). Briefly: Inhibition of Lck at 10 uM by HTRF assay relative to control. The essentials: as §1
The target in test [9] is Proto-oncogene tyrosine-protein kinase Src (Homo sapiens) (UniProt P12931). The experiment in a line: Inhibition of Src at 10 uM by HTRF assay relative to control. In outline: as §1
The target in test [10] is Protein-tyrosine kinase 6 (Homo sapiens) (UniProt Q13882). Briefly: Inhibition of Brk at 10 uM by HTRF assay relative to control. In outline: as §1
Test [11] deals with Tyrosine-protein kinase Fes/Fps (Homo sapiens) (UniProt P07332). Briefly: Inhibition of FES at 10 uM by HTRF assay relative to control. In outline:
as §1

The target in test [12] is Tyrosine-protein kinase Lyn (Homo sapiens) (UniProt P07948). Briefly: Inhibition of Lyn at 10 uM by HTRF assay relative to control. In outline:
as §1

Test [13] concerns the target T1, Mitogen-activated protein kinase 12 (Homo sapiens) (UniProt P53778).
T1 sequence (whole entry): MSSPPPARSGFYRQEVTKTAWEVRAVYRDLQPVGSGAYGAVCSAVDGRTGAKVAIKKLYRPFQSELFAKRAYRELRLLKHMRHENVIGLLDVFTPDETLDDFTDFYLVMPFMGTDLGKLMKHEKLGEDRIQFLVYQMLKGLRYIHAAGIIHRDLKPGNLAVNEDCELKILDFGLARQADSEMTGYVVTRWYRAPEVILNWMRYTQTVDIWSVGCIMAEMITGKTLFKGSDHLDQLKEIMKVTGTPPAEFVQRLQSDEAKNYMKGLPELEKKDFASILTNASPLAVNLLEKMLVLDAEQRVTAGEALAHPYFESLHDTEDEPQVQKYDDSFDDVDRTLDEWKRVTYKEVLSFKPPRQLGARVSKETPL
The experiment in a line: Inhibition of p38-gamma at 10 uM by HTRF assay relative to control. The essentials:
as §1

For test [14], the target named is Cyclin-dependent kinase 1 (Homo sapiens) (UniProt P06493). Briefly: Inhibition of CDK1 at 10 uM by HTRF assay relative to control. In outline: as §1
In test [15] the target is Insulin-like growth factor 1 receptor (Homo sapiens) (UniProt P08069). Briefly: Inhibition of IGF1R at 10 uM by HTRF assay relative to control. The essentials: as §1
Test [16] addresses Serine/threonine-protein kinase Chk2 (Homo sapiens) (UniProt O96017). The experiment in a line: Inhibition of CHK2 at 10 uM by HTRF assay relative to control. In outline:
as §1

Test [17] addresses T2, Serine/threonine-protein kinase Chk1 (Homo sapiens) (UniProt O14757).
T2 sequence (whole entry): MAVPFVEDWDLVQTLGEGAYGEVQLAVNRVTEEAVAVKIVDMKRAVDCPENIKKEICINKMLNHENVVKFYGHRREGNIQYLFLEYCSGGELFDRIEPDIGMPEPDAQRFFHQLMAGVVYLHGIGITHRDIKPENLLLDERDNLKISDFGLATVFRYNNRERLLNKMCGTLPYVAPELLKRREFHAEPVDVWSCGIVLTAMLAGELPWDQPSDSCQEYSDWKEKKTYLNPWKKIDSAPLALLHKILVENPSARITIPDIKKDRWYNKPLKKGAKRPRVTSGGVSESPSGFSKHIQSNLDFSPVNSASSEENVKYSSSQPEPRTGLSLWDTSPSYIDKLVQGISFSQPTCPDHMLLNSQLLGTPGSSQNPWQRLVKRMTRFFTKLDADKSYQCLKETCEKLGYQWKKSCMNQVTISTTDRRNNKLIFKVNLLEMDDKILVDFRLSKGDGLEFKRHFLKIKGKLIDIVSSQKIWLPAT
Briefly: Inhibition of CHK1 at 10 uM by HTRF assay relative to control. In outline: as §1

The target of test [18] is RAC-alpha serine/threonine-protein kinase (Homo sapiens) (UniProt P31749). Briefly: Inhibition of AKT1/PKBalpha at 10 uM by HTRF assay relative to control. The essentials: as §1
The nature of test [19]: Inhibition of PKA at 10 uM by HTRF assay relative to control. In outline: as §1
A short description of test [20]: Inhibition of IRK at 10 uM by HTRF assay relative to control. The essentials:
as §1

Chain of Cyclin-dependent kinase 1 (Homo sapiens) (P06493 whole entry, looked up): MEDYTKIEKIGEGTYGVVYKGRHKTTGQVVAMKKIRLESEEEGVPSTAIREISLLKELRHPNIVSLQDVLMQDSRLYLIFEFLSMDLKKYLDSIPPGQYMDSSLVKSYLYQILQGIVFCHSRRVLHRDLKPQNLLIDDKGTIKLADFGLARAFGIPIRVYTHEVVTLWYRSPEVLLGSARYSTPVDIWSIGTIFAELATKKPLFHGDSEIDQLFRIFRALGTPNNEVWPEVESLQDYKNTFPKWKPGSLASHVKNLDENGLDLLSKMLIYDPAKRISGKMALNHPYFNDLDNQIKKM
Chain of Proto-oncogene tyrosine-protein kinase Src (Homo sapiens) (P12931 2-536 limits assumed): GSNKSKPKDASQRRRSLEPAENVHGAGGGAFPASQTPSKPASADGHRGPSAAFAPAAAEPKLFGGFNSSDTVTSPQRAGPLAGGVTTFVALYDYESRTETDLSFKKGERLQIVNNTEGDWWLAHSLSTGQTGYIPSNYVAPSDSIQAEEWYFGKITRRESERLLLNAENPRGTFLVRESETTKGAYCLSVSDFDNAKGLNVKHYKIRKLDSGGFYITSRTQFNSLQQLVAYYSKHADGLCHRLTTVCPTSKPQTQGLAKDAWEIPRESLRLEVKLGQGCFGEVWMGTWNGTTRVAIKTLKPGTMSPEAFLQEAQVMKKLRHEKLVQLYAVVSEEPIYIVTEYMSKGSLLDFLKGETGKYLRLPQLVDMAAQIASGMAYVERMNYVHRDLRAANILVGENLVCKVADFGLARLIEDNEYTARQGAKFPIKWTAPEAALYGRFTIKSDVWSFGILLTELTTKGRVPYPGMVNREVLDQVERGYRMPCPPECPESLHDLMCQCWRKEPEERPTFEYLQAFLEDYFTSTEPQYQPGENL
Chain of Rho-associated protein kinase 2 (Homo sapiens) (O75116 whole entry, looked up): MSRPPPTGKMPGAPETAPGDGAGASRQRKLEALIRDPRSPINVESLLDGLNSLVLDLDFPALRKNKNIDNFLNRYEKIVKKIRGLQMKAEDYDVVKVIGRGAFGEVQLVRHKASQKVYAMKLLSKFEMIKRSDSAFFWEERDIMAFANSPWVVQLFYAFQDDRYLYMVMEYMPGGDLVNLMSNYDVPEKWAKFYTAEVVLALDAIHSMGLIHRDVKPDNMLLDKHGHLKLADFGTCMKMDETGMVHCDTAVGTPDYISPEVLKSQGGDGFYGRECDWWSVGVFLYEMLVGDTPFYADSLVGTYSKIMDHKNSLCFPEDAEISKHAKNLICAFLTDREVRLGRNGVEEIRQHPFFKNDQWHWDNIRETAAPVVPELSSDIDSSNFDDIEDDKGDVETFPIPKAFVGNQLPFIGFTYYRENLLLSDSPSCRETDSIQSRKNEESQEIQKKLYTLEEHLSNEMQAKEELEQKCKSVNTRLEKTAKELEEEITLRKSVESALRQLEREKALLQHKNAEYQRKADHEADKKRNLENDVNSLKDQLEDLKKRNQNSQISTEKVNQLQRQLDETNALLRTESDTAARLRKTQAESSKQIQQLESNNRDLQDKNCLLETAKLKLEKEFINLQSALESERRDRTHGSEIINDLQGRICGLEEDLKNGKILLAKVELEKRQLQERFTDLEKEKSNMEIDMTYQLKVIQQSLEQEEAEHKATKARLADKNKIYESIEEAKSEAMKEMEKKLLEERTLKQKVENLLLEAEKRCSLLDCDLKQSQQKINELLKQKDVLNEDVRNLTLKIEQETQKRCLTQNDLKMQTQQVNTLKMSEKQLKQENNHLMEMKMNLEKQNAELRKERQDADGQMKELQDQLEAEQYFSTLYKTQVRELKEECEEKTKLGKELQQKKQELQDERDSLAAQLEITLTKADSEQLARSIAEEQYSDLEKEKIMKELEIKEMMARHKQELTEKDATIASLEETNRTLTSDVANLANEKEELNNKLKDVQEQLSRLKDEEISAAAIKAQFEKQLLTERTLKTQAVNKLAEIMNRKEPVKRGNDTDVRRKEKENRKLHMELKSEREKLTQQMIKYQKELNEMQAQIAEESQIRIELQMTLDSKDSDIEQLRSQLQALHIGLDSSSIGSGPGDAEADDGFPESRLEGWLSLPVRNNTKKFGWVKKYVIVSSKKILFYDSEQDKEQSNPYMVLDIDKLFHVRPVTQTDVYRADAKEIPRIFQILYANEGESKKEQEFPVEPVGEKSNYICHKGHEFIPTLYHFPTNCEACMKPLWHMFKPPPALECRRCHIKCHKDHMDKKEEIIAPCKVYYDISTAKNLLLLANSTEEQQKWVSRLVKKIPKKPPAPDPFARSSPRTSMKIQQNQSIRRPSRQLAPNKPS
Chain of High affinity nerve growth factor receptor (Homo sapiens) (P04629 33-796 limits assumed): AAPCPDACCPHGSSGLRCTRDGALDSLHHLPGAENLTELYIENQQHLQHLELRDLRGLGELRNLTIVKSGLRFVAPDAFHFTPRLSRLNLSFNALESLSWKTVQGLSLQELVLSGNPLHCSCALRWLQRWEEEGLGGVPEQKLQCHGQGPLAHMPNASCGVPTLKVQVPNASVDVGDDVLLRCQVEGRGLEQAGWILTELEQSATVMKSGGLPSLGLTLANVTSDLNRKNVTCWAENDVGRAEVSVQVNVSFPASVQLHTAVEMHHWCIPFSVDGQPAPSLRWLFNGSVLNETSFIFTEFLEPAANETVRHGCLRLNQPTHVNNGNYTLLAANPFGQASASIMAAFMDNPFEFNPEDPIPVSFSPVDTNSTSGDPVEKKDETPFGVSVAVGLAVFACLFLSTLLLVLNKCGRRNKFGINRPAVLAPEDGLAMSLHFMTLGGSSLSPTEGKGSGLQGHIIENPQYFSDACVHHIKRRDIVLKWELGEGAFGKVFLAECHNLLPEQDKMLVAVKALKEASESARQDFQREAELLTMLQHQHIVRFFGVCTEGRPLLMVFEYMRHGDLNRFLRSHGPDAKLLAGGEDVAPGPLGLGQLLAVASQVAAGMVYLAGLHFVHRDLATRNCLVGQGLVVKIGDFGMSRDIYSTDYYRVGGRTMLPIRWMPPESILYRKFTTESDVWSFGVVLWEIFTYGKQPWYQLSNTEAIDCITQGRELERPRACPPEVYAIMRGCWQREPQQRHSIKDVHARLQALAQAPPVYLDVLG
Chain of Insulin-like growth factor 1 receptor (Homo sapiens) (P08069 31-736 limits assumed): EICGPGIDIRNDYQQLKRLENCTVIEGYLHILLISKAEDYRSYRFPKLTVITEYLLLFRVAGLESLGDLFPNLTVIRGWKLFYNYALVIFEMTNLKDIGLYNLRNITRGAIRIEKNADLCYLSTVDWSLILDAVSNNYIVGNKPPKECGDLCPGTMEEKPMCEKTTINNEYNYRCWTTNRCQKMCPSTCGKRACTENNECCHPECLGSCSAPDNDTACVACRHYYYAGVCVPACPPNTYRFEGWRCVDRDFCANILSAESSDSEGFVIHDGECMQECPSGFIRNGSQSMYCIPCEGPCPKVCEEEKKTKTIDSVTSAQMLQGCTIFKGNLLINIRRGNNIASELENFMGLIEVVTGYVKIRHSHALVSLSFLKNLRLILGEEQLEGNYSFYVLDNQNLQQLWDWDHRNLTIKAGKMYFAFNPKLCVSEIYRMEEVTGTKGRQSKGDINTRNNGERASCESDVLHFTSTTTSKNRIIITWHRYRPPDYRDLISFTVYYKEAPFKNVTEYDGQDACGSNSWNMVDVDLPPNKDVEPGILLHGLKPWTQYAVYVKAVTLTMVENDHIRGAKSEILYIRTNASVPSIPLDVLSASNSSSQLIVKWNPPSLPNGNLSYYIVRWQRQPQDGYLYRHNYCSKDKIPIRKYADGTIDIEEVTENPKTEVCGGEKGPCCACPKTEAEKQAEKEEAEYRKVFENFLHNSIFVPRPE
Chain of Insulin-like growth factor 1 receptor (Homo sapiens) (P08069 741-1367 limits assumed): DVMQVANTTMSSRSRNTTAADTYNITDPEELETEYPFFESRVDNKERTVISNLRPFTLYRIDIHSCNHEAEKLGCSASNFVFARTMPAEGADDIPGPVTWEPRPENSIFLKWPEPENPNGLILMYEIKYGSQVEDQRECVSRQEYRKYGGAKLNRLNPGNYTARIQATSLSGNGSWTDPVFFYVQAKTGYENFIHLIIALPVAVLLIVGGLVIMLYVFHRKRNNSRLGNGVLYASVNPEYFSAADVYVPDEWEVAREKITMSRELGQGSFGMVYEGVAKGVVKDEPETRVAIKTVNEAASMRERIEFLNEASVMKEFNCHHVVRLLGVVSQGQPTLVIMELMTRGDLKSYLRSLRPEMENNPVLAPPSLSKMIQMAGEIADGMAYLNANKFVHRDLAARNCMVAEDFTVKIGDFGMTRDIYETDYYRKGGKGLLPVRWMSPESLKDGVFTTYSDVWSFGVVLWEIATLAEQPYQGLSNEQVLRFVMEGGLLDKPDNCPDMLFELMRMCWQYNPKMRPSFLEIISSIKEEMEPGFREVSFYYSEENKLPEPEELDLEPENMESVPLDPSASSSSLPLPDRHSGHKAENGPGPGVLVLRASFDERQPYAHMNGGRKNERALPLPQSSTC
Chain of Serine/threonine-protein kinase Chk2 (Homo sapiens) (O96017 whole entry): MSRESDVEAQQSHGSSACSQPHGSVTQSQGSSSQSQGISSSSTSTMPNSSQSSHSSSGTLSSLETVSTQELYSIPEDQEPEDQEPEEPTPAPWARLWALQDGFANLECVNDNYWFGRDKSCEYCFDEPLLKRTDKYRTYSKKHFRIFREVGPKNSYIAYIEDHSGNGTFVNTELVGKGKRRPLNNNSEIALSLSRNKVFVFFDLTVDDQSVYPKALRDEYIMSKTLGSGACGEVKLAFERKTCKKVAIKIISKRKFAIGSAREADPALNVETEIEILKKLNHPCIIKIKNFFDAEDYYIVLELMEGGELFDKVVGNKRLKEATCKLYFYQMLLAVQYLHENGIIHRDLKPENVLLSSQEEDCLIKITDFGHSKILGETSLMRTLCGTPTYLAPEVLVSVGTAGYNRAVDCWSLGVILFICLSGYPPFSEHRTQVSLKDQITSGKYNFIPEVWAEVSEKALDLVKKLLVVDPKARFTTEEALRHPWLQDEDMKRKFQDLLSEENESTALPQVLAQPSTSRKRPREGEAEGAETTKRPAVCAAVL

Take `O=C(NCCc1ccc(O)cc1)c1cccc(Nc2nccc(Nc3ccc4ncsc4c3)n2)c1`: the inhibition worked out at 27% in test [1]; 11% in test [2]; 8% in test [3]; 0% in test [4]; 0% in [5]; 11% in test [6]. Besides, the inhibition in [7] turned out to be 55%; in test [8], 1%; in [9], 71%; in [10] it was 18%; in test [11], 45%; in [12], 27%. Besides, the inhibition in [13] came to 0%; in [14], 0%; in test [15], 2%; in test [16] it was 0%; in [17] it was 0%; in test [18], 0%. The figures for the inhibition in test [19] and in test [20] were 0% and 1%, respectively.

As to `COC(=O)C(CO)NC(=O)[C@@H]1CCCN1c1nccc(Oc2cccc(C)c2)n1` (stereo not given in full), the inhibition in test [1] was found to be 4%; in test [2], 0%; in test [3], 6%; in test [4] it was 1%; in [5], 5%; in test [6], 10%. Further, the inhibition in [7] is 5%; in [8], 0%; in test [9], 0%; in test [10], 13%; in [11] it was 0%; in test [12], 6%. Further, the inhibition in test [13] came out at 0%; in test [14], 0%; in [15], 0%; in [16] it was 3%; in [17], 1%; in [18], 0%. Moreover, the inhibition in [19] and in test [20] was 0% in each case.

`Cc1cccc(N(C)c2cc(Nc3cccc(C(=O)NCCCn4ccnc4)c3)ncn2)c1`: the inhibition was 7% in test [1]; 0% in test [2]; 12% in [3]; 4% in test [4]; 8% in [5]; 71% in test [6]. Besides, the inhibition was found to be 24% in test [7]; 24% in [8]; 24% in test [9]; 12% in test [10]; 22% in [11]; 27% in test [12]. Besides, the inhibition in test [13] came out at 2%; in test [14] it was 0%; in test [15], 0%; in [16], 0%; in test [17] it was 0%; in test [18], 0%. Further, the inhibition in test [19] and in test [20] was 0% each time.

On to `O=C(c1nc(SCc2ccc(Cl)cc2)n2ccccc12)N1CCN(c2ncnc3c2CN(Cc2ccccc2)CC3)CC1`, for which the inhibition in test [1] worked out at 5%; in test [2], 0%; in test [3] it was 0%; in test [4], 3%; in test [5], 3%; in test [6], 13%. For the same compound, the inhibition in test [7] worked out at 7%; in [8], 0%; in test [9] it was 0%; in test [10] it was 9%; in [11], 0%; in [12] it was 1%. The inhibition in [13] was 0%; in [14], 0%; in test [15], 0%; in [16], 0%; in test [17], 5%; in test [18] it was 0%. Further, the inhibition in [19] and in test [20] was 0% in each case.

As for `CN(CCc1ccccn1)C(=O)c1cccc(Nc2nccc(Nc3ccc4ncsc4c3)n2)c1`, the inhibition in [1] was determined as 56%; in test [2], 7%; in [3], 12%; in test [4], 0%; in [5] it was 19%; in test [6], 69%. Further, the inhibition in test [7] was 70%; in test [8], 37%; in [9], 69%; in test [10] it was 78%; in test [11], 51%; in [12], 48%. Besides, the inhibition turned out to be 1% in test [13]; 0% in [14]; 50% in test [15]; 7% in test [16]; 0% in test [17]; 0% in test [18]. The inhibition is 1% in test [19] and 34% in test [20].

In the case of `Cc1cc(C(=O)N2CCN(c3ncnc4c3CN(Cc3ccccc3)CC4)CC2)c(C)n1C`, the inhibition in test [1] came to 0%; in [2], 0%; in test [3], 3%; in test [4], 2%; in test [5] it was 7%; in test [6] it was 5%. Moreover, the inhibition in test [7] is 0%; in [8], 0%; in [9], 0%; in [10], 22%; in test [11], 0%; in [12], 2%. In addition, the inhibition in test [13] came out at 0%; in [14], 0%; in test [15], 0%; in [16], 2%; in test [17], 3%; in [18], 0%. In addition, the inhibition in [19] and in test [20] was 0% each time.

Regarding `COc1cccc(Nc2cc(N3CCC[C@H]3C(=O)NCCN3CCCCC3)nc(N)n2)c1`, the inhibition in test [1] was determined as 8%; in test [2], 0%; in test [3], 12%; in [4], 0%; in [5], 14%; in test [6], 11%. In addition, the inhibition in test [7] is 10%; in [8], 0%; in test [9], 1%; in test [10], 7%; in [11], 4%; in test [12], 8%. In addition, the inhibition was 0% in [13]; 0% in test [14]; 1% in [15]; 0% in test [16]; 3% in test [17]; 2% in test [18]. Besides, the inhibition in [19] and in [20] was 0% each time.

Regarding `Cc1cccc(N(C)c2cc(Nc3cccc(C(=O)NCc4ccncc4)c3)ncn2)c1`, the inhibition in test [1] turned out to be 13%; in test [2], 0%; in [3], 20%; in test [4] it was 6%; in test [5], 9%; in test [6], 53%. The inhibition worked out at 19% in test [7]; 9% in test [8]; 26% in [9]; 0% in test [10]; 22% in test [11]; 19% in test [12]. Further, the inhibition turned out to be 3% in test [13]; 7% in test [14]; 0% in test [15]; 5% in test [16]; 3% in test [17]; 0% in test [18]. Further, the inhibition in test [19] and in [20] was 0% each time.

Regarding `CN(C)CC(C)(C)CNC(=O)C1CCN(c2cc(N3CCOCC3)nc(N)n2)CC1`, the inhibition was 7% in [1]; 0% in [2]; 8% in test [3]; 0% in test [4]; 6% in [5]; 2% in [6]. In addition, the inhibition in test [7] is 0%; in test [8] it was 0%; in test [9], 10%; in test [10] it was 3%; in test [11], 3%; in test [12], 7%. The inhibition came to 2% in [13]; 0% in [14]; 0% in [15]; 2% in test [16]; 8% in [17]; 0% in test [18]. In addition, the inhibition in test [19] and in test [20] was 0% throughout.
